Active and inactive are the calls of the source.
Legend:
Rattus norvegicus [1] = test: Anticonvulsant activity in Sprague-Dawley rat assessed as protection against maximal electroshock-induced seizure at 30 mg/kg, ip after 1 hr; type: functional, organism-based
Rattus norvegicus [2] = test: Neurotoxicity in ip dosed Sprague-Dawley rat after 0.5 hrs by rotarod test; type: toxicity, organism-based; settings: in vivo
Histamine H3 receptor = Histamine H3 receptor (Homo sapiens, UniProt Q9Y5N1); test: Displacement of [3H]-Nalpha-methylhistamine from human recombinant histamine H3 receptor expressed in HEK293 cells after 90 mins; type: cell-based
Mus musculus [3] = test: Neurotoxicity in CF1 albino mouse at 30 mg/kg, ip after 4 hrs by rotarod test; type: toxicity, organism-based; settings: in vivo
How it was run: (§1)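 Rotarod neurotoxicity in male albino CF-1 mice dosed ip with compound suspended in 0.5% methylcellulose. Animal placed on a 1 inch diameter knurled plastic rod rotating at 6 rpm. Neurotoxicity scored when the animal falls off three times within 1 min. Readout is number of animals toxic/number tested at the stated time after dosing. TD50 with 95% confidence interval from the quantitative study.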

Mus musculus [4] = test: Anticonvulsant activity in CF1 albino mouse assessed as protection against subcutaneous pentetrazole-induced seizure at 100 mg/kg, ip after 0.5 hrs; type: functional, organism-based
How it was run: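 Male CF-1 mice, ip in 0.5% methylcellulose; pentetrazole at CD97 (85 mg/kg) injected subcutaneously in a loose fold of neck skin. Observed 30 min; absence of even a threshold seizure (single clonic spasm lasting at least 5 s) counted as protection. Scored protected/tested, or ED50.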

Mus musculus [5] = test: Anticonvulsant activity in CF1 albino mouse assessed as protection against maximal electroshock-induced seizure at 10 mg/kg, ip after 0.5 hrs; type: functional, organism-based
How it was run: (§2)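 Male CF-1 mice dosed ip as suspension in 0.5% methylcellulose. Corneal electrodes deliver 60 Hz alternating current, 50 mA for […], after a drop of 0.5% tetracaine HCl in 0.9% NaCl per eye. Protection means abolition of hindlimb tonic extension; scored as protected/tested, or ED50 with 95% confidence interval.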

Rattus norvegicus [6] = test: Neurotoxicity in Sprague-Dawley rat at 30 mg/kg, ip after 0.25 hrs by rotarod test; type: toxicity, organism-based; settings: in vivo
How it was run: (§3)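 Male Sprague–Dawley rats given compound ip as a suspension in 0.5% methylcellulose, groups of four. Rotarod: 1 inch knurled rod at 6 rpm; three falls within 1 min counts as neurotoxic. Scored as number toxic/number tested at pretreatment times between 0.25 and 4 h, or at the stated time.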

Mus musculus [7] = test: Protective index, ratio of TD50 for ip dosed CF1 albino mouse to ED50 for ip dosed CF1 albino mouse assessed as protection against maximal electroshock-induced seizure after 0.25 hrs; type: functional
Mus musculus [8] = test: Neurotoxicity in ip dosed CF1 albino mouse after 0.25 hrs by rotarod test; type: toxicity, organism-based; settings: in vivo
How it was run: as §1, with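 “dosing.” for “dosing. TD50 with 95% confidence interval from the quantitative study.”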

Mus musculus [9] = test: Anticonvulsant activity in CF1 albino mouse assessed as protection against maximal electroshock-induced seizure at 100 mg/kg, ip after 4 hrs; type: functional, organism-based; how it was run: as §2
Mus musculus [10] = test: Neurotoxicity in CF1 albino mouse at 30 mg/kg, ip after 0.5 hrs by rotarod test; type: toxicity, organism-based; settings: in vivo; how it was run: as §1
Rattus norvegicus [11] = test: Neurotoxicity in Sprague-Dawley rat at 30 mg/kg, ip after 4 hrs by rotarod test; type: toxicity, organism-based; settings: in vivo; how it was run: as §3
Mus musculus [12] = test: Neurotoxicity in CF1 albino mouse assessed as unable to grasp rotarod and death at 300 mg/kg, ip after 0.5 hrs by rotarod test; type: toxicity, organism-based; settings: in vivo
How it was run: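 Male albino CF-1 mice dosed ip with compound suspended in 0.5% methylcellulose, then placed on a 1-inch knurled plastic rod turning at 6 rpm. A fall three times within 1 min counted as neurotoxicity. Observations were made at 0.5 h and 4 h after dosing. Result given as animals showing toxicity per animals tested, with the kind of toxicity recorded.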

Chain of Histamine H3 receptor (Q9Y5N1 whole entry): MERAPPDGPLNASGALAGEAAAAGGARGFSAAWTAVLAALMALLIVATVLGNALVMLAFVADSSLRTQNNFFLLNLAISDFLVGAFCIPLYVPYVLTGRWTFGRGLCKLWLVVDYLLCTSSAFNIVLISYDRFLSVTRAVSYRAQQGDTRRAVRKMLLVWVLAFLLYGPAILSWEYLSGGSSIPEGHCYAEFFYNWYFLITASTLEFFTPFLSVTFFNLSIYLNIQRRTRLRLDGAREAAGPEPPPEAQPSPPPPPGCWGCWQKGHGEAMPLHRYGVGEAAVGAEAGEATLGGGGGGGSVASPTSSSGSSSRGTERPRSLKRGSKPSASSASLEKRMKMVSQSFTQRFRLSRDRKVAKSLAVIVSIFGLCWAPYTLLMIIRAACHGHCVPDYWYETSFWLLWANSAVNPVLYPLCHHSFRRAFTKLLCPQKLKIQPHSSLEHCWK

For `CC1CCCN(CCCCCCCOc2ccc(Cl)cc2)C1.O=C(O)C(=O)O` (stereo not drawn), the Activity (Rattus norvegicus [1]) was “Active”, the ED50 (Rattus norvegicus [2]) was 50.35 mg/kg and the Ki (Histamine H3 receptor) was 0.18 µM. The Activity (Mus musculus [3]) was “Non-toxic”, the Activity (Mus musculus [4]) was “inactive” and the Activity (Mus musculus [5]) was “inactive”. For the same compound, the Activity (Rattus norvegicus [6]) was “Non-toxic”, the “Ratio TD50/ED50” value (Mus musculus [7]) was 3 and the “TD50 (median neurotoxic dose)” value (Mus musculus [8]) was 48.28 mg/kg. For the same compound, the Activity (Mus musculus [9]) was “Active”, the Activity (Mus musculus [10]) was “Non-toxic” and the Activity (Rattus norvegicus [11]) was “Non-toxic”. The Activity (Mus musculus [12]) was “Toxic”.

Reference: ChEMBL document CHEMBL3745596, “Chlorophenoxy aminoalkyl derivatives as histamine H(3)R ligands and antiseizure agents” (Bioorg Med Chem, 2016)
